Key:
[1] = Displacement of [3H]idazoxan from I2 receptor imidazoline binding site in rabbit kidney membranes after 45 mins by […]; type: cell membranes, Oryctolagus cuniculus, Membrane
Homo sapiens = organism: Homo sapiens; assay: Selectivity ratio of agonist activity at I1 receptor imidazoline binding site (unknown origin) to agonist activity at alpha2-AR (unknown origin)
[2] = molecular target: T1, Adrenergic receptor alpha-2 (Rattus norvegicus, UniProt P22086+P19328+P22909); assay: Displacement of [3H]-RX 821002 from alpha2-AR in Sprague-Dawley rat brain membranes after 30 mins by liquid scintillation counting; type: cell membranes, Membrane
T1 sequence (P22086 whole entry): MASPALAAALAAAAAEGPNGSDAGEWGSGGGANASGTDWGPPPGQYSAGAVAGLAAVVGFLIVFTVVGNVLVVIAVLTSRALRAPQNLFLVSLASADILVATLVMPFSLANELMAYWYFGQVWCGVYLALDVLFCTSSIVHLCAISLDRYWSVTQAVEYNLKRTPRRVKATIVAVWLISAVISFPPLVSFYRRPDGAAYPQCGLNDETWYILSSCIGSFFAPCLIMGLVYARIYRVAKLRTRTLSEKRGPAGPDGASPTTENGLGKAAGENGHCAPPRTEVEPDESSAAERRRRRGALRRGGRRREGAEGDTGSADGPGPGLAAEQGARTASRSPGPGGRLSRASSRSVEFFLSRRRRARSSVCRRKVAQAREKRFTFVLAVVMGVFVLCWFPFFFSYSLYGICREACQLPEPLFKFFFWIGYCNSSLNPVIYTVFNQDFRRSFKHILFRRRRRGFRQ
T1 sequence (P19328 whole entry): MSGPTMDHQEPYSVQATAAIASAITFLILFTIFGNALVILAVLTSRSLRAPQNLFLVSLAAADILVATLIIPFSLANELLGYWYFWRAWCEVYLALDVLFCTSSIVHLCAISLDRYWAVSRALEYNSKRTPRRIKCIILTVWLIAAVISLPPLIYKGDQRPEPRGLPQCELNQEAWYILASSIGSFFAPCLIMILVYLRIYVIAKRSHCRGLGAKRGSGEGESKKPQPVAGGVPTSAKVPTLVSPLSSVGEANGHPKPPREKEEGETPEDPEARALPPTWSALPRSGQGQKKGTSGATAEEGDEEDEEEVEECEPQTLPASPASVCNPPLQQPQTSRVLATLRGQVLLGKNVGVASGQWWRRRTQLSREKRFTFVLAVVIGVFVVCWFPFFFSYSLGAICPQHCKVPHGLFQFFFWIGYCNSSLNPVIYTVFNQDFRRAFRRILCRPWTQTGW
T1 sequence (P22909 whole entry): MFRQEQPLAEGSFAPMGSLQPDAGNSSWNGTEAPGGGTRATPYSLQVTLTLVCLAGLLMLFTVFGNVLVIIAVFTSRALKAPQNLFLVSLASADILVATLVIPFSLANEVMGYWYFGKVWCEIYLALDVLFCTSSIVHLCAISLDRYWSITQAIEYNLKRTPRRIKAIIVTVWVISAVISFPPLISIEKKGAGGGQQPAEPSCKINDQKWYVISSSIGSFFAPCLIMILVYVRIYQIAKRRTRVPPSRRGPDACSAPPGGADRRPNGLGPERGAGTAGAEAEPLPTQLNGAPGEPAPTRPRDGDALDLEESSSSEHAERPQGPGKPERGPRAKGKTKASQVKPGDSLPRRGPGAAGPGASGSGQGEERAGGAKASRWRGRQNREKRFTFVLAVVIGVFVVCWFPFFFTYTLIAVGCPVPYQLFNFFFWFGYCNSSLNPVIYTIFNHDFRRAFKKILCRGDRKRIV
Method in brief: (§1)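 Radioligand competition binding with pKi determined by displacement. I1 sites: [125I]-p-iodoclonidine on rat kidney membranes. I2 sites: [3H]-2-BFI on rat brain membranes. α2-ARs: [3H]-RX821002 on rat brain membranes.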

Nischarin = Nischarin (Rattus norvegicus, UniProt Q4G017); assay: Displacement of [125I]-p-iodoclonidine from I1 receptor imidazoline binding site in Sprague-Dawley rat kidney cell membranes after 30 mins by liquid scintillation counting; method in brief: as §1
[3] = Displacement of [3H]-2-BFI from I2 receptor imidazoline binding site in Sprague-Dawley rat brain membranes after 30 mins by liquid scintillation counting; type: cell membranes, Membrane; method in brief: as §1
[4] = molecular target: T2, Alpha-2B adrenergic receptor (Homo sapiens, UniProt P18089); assay: Agonist activity at human alpha2b-AR expressed in CHO cells assessed as rate of acidification after 240 mins by cytosensor microphysiometric analysis; type: cell-based
T2 sequence (P18089 whole entry): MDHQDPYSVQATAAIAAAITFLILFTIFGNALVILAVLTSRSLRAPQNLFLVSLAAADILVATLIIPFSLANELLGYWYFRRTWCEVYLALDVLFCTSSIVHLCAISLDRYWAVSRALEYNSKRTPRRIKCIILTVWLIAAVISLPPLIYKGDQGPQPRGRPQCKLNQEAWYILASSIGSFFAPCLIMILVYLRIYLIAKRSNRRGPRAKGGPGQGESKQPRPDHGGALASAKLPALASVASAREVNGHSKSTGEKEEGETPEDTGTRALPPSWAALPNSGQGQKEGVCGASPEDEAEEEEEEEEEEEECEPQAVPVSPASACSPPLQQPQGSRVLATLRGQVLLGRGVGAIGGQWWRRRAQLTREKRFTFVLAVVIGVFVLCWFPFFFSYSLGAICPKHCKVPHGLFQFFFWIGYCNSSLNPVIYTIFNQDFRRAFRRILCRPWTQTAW
Method in brief: (§2)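 Functional assay in CHO cells stably expressing a single human α2-AR subtype (α2A, α2B or α2C), read on a Cytosensor microphysiometer. Outputs are pEC50, intrinsic activity and, for antagonism, pKb. Intrinsic activity is expressed as a fraction of the full agonist (−)-noradrenaline, set at 1. Values are mean ± SEM of 3–5 separate experiments.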

[5] = molecular target: T3, Alpha-2C adrenergic receptor (Homo sapiens, UniProt P18825); assay: Agonist activity at human alpha2c-AR expressed in CHO cells assessed as rate of acidification after 240 mins by cytosensor microphysiometric analysis; type: cell-based; method in brief: as §2
T3 sequence (P18825 whole entry): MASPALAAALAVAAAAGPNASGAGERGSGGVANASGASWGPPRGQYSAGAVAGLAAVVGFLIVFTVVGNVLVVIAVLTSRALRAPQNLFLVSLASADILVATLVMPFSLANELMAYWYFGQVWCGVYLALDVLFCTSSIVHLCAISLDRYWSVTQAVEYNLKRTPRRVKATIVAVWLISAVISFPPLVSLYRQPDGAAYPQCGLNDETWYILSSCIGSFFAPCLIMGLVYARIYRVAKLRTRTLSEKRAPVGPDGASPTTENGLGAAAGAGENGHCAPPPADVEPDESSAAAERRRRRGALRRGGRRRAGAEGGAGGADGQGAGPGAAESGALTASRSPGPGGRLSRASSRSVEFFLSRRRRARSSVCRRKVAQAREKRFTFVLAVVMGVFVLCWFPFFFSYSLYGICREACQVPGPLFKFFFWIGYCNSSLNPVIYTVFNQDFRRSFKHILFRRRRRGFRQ

[6] = molecular target: T4, Alpha-2B adrenergic receptor (Homo sapiens) (UniProt P18089); assay: Agonist activity at human alpha2b-AR expressed in CHO cells assessed as rate of acidification after 240 mins by cytosensor microphysiometric analysis relative to (-)-noradrenaline; type: cell-based; method in brief: as §2
T4 sequence (whole entry): T2 sequence (P18089 whole entry)

[7] = molecular target: T5, Alpha-2C adrenergic receptor (Homo sapiens) (UniProt P18825); assay: Agonist activity at human alpha2c-AR expressed in CHO cells assessed as rate of acidification after 240 mins by cytosensor microphysiometric analysis relative to (-)-noradrenaline; type: cell-based; method in brief: as §2
T5 sequence (whole entry): T3 sequence (P18825 whole entry)

[8] = molecular target: T6, Alpha-2A adrenergic receptor (Homo sapiens) (UniProt P08913); assay: Antagonist activity at human alpha2a-AR expressed in CHO cells assessed as inhibition of (-)-noradrenaline-induced acidification rate after 240 mins by cytosensor microphysiometric analysis; type: cell-based; method in brief: as §2
T6 sequence (whole entry): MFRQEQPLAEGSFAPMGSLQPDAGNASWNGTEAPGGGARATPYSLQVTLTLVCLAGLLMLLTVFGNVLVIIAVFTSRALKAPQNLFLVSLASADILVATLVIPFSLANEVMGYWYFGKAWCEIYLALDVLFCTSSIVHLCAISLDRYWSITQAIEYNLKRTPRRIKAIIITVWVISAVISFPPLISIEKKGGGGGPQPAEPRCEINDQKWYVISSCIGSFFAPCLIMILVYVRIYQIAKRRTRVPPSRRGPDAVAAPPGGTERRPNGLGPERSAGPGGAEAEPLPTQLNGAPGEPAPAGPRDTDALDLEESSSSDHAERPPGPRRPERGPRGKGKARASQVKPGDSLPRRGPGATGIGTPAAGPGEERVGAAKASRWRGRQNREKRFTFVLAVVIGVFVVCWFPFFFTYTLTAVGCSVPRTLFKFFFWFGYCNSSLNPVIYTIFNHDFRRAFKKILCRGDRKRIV

[9] = molecular target: T7, Alpha-2A adrenergic receptor (Homo sapiens, UniProt P08913); assay: Agonist activity at human alpha2a-AR expressed in CHO cells assessed as rate of acidification after 240 mins by cytosensor microphysiometric analysis; type: cell-based; method in brief: as §2
T7 sequence (P08913 whole entry): T6 sequence (whole entry)

Sequence of Nischarin (Q4G017 whole entry): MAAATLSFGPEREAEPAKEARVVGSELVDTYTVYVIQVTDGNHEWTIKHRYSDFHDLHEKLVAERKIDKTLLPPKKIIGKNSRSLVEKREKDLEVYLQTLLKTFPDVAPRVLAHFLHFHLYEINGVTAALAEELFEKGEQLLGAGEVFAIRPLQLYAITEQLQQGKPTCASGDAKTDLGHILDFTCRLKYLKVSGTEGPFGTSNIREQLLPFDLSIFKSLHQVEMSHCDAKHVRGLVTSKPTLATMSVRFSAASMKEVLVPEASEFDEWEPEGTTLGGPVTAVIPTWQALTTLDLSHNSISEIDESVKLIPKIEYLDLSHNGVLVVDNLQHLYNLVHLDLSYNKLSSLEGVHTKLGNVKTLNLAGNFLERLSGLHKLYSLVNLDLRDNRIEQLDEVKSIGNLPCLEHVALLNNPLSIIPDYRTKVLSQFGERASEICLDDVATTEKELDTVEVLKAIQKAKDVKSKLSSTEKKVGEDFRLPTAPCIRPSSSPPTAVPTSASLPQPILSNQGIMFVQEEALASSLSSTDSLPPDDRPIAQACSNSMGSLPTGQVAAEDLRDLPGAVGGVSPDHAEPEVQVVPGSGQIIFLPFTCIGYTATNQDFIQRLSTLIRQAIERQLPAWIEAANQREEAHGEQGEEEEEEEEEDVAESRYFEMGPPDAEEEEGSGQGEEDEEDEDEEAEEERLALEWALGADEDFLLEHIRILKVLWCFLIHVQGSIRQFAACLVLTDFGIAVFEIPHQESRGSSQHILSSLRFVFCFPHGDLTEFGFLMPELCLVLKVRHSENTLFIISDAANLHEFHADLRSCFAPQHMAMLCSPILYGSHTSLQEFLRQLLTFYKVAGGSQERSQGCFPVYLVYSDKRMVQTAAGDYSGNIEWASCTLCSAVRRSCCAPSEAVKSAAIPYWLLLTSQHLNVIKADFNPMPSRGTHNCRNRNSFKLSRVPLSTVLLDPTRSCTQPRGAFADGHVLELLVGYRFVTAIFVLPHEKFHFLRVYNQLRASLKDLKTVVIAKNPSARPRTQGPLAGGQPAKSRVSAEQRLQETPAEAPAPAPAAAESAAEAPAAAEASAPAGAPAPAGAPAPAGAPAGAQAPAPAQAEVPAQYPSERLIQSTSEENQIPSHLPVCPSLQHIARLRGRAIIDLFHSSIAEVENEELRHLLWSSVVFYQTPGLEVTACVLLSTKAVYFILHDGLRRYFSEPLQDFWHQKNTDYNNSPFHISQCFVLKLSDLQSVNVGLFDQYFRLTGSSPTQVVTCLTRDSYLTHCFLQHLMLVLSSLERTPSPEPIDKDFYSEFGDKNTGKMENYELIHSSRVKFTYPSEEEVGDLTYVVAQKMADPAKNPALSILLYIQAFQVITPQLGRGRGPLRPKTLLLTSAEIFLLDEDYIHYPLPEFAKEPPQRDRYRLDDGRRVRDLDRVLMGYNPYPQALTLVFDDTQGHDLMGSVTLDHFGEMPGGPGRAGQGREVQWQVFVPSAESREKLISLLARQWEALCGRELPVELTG

| Selectivity ratio (Homo sapiens) | pKi [2] | Ki (Nischarin) | pKi [3] | EC50 [4] | EC50 [5] | Intrinsic activity [6] | Intrinsic activity [7] | Compound | further results |
| --- | --- | --- | --- | --- | --- | --- | --- | --- | --- |
| – | 7.59 | 0.00759 µM | 7.9 | 0.776 µM | 0.224 µM | 0.45 | 0.85 | Clc1ccccc1NCC1=NCCN1 | pKb [8]: 7.12 |
| – | 6.75 | 0.00141 µM | 6.1 | 0.955 µM | 0.148 µM | 0.5 | 0.8 | c1ccc(-c2ccccc2NCC2=NCCN2)cc1 | EC50 [9]: 0.0631 µM |

The next lines start with the molecule.

| Compound | Selectivity ratio (Homo sapiens) | pKi [2] | Ki (Nischarin) | pKi [3] | EC50 [4] | EC50 [5] | Intrinsic activity [6] | Intrinsic activity [7] | further results |
| --- | --- | --- | --- | --- | --- | --- | --- | --- | --- |
| c1ccc(NCC2=NCCN2)cc1 [PHENAMAZOLINE] | – | – | – | – | – | – | – | – | pKi [1]: 7.48 |
| Clc1cccc(Cl)c1NC1=NCCN1 | 4 | – | – | – | – | – | – | – | – |
| COc1nc(C)nc(Cl)c1NC1=NCCN1 | 40 | – | – | – | – | – | – | – | – |
| Clc1ccccc1/C=C/C1=NCCN1 | – | < 6 | 0.024 µM | 8.79 | – | – | – | – | – |
